From ChEMBL document CHEMBL1155843, “Selective alkylation of beta(II)-tubulin and thioredoxin-1 by structurally related subsets of aryl chloroethylureas leading to either anti-microtubules or redox modulating agents” (2008)
Active and inactive are the calls of the source. No cut-off for these calls is given here.

Legend:
MCF7 [1] = experiment: Antiproliferative activity against human MCF7 cells after 48 hrs by sulforhodamine B method; type: functional; conditions: MCF7, 48 h
Method in brief: (§1)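 Seeding per well: 5 × 10³ HT-29 cells, or 3.5 × 10³ M21 or MCF-7 cells. Drugs were dissolved fresh in DMSO and serially diluted in medium (final range 100 to 0.3), with DMSO held at 0.12%. Cells were exposed for 48 h, fixed with cold TCA (10% final, 1 h, 4 °C) and stained with 0.1% SRB for 15 min. Dye was solubilized in 10 mM Tris and read at A585. Day-0 OD was subtracted, inhibition was calculated against DMSO cells, and n ≥ 3.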

M21 [2] = experiment: Antiproliferative activity against human M21 cells after 48 hrs by sulforhodamine B method; type: functional; conditions: M21, 48 h; method in brief: as §1
HT-29 = experiment: Antiproliferative activity against human HT29 cells after 48 hrs by sulforhodamine B method; type: functional; conditions: HT-29, 48 h; method in brief: as §1
MCF7 [3] = experiment: Cell cycle arrest in human MCF7 cells assessed as accumulation at G0/G1 phase at 2 times GI50 after 24 hrs by flow cytometry; type: functional
Method in brief: (§2)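 Cells were trypsinized, PBS-washed, fixed in ice-cold ethanol, and stained with propidium iodide plus RNase for 30 min at room temperature. G0/G1, S and G2/M fractions were measured by flow cytometry.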

MCF7 [4] = experiment: Cell cycle arrest in human MCF7 cells assessed as accumulation at S phase at 2 times GI50 after 24 hrs by flow cytometry; type: functional; method in brief: as §2
MCF7 [5] = experiment: Cell cycle arrest in human MCF7 cells assessed as accumulation at G2/M phase at 2 times GI50 after 24 hrs by flow cytometry; type: functional; method in brief: as §2
M21 [6] = experiment: Induction of beta2-tubulin alkylation in human M21 cells at 2 times GI50 after 24 hrs by Western blot analysis; type: cell-based
Method in brief: (§3)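 Floating and adherent cells were pooled and lysed in boiled Laemmli buffer; protein was measured by Lowry. 20 µg per lane ran on 10% SDS-PAGE and was blotted with anti-βII-tubulin (1:500), HRP anti-mouse (1:2500) and ECL. Alkylation was scored as a faster-migrating βII-tubulin band.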

M21 [7] = experiment: Induction of beta2-tubulin alkylation in human M21 cells at 2 times GI50 after 48 hrs by Western blot analysis; type: cell-based; method in brief: as §3
M21 [8] = experiment: Inhibition of nuclear translocation of thioredoxin-1 from cytosol in human M21 cells at 2 times GI50 after 16 hrs by immunocytofluorescence; type: functional, cell-based
Method in brief: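 Cells were fixed in 3.7% formaldehyde (20 min), permeabilized with 0.1% saponin and blocked with 3% BSA. Staining used anti-Trx-1 monoclonal (1:200, 2 h, 37 °C) and Alexa-488 anti-mouse IgG (1:1000, 1 h). Trx-1 cytosol/nucleus localization was read by confocal immunofluorescence.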

M21 [9] = experiment: Induction of beta2-tubulin alkylation in human M21 cells at 2 times GI50 by Western blot analysis; type: cell-based; method in brief: as §3
M21 [10] = experiment: Stimulation of nuclear translocation of thioredoxin-1 from cytosol in human M21 cells at 25 µM after 16 hrs by immunocytofluorescence

| GI50 (MCF7 [1]) | GI50 (HT-29) | SMILES | GI50 (M21 [2]) | Activity (MCF7 [3]) | Activity (MCF7 [4]) | Activity (MCF7 [5]) | Activity (M21 [6]) | Activity (M21 [7]) | Activity (M21 [8]) | Activity (M21 [9]) | Activity (M21 [10]) |
| --- | --- | --- | --- | --- | --- | --- | --- | --- | --- | --- | --- |
| 4.2 µM | 1.3 µM | CC1(C)CCC(C)(C)c2cc(NC(=O)NCCCl)ccc21 | 2.6 µM | 6% | 20% | 74% | Active | Active | inactive | – | – |
| – | – | CCC(C)SSc1ncc[nH]1 (centres undefined) [PX-12] | – | 29% | 13% | 58% | – | – | – | inactive | Active |
